Glyco luc inh – N-linked glycosylation inhibition; D54 ERlucT glycosylation luciferase reporter, 24 h; percent of 100 nM tunicamycin response; reporter increase, % at 12.5 µM; 360,000 compounds, 0.23% hits;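 active means mean luciferase reporter signal, scaled so untreated is 0 and the glycosylation-blocking control 100, at or above a set limit in every replicate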;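 further: luciferase carries N-glycosylation sites so blocking glycosylation raises the light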
PAX8 inh HTS – inhibitors of PAX8 transcriptional activity in RMG-I cells; RMG-I TPO-luciferase reporter, SteadyGlo, 24 h; inhibition, % at 12.6 µM; 360,000 compounds, 1.2% hits; AID 652154;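 active means mean replicate inhibition at least 60% with every replicate also reaching 60%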;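 further: luciferase light reporting Pax8 driven TPO promoter activity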
Arr AP2 block – blocks beta-arrestin peptide binding to AP2 adaptin; FITC-arrestin peptide / GST-AP2 beads, flow cytometry; AP2 beta2 appendage carries R879A mutation; inhibition, % at 10 µM; 340,000 compounds, 0.31% hits; AID 504490;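 active means inhibition above a set limit, near 3 SD of compounds lacking own fluorescence, cut at about 54% in these data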
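System: GST-tagged AP2 beta2-adaptin appendage (R879A) on 4 µm glutathione beads / Reagent: FITC-arrestin peptide, 50 nM / Detection: HyperCyt-sampled flow cytometry, FL1 channel, ex 488/em 535 nm / Timing: 12 min plus 1 h, RT / Buffer or medium: PBS plus Tween 20 (0.05%) and BSA (0.1%)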
HIV Env fusion – HIV envelope-mediated fusion inhibition | HeLa-JRFL Env/CEM21 cell fusion, luciferase | inhibition, % at 12.3 µM | 360,000 compounds, 1.1% hits | AID 651610;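 active means mean replicate inhibition score of at least 50 and every replicate individually at or above 50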
PfHsp90 set2 – reduces growth (ATP signal) of yeast expressing P. falciparum Hsp90; inhibition, % at 9.4 µM; 310,000 compounds, 0.32% hits; S. cerevisiae expressing PfHsp90, BacTiter-Glo ATP, 48 h; yeast lacking PDR1 and PDR3 efflux regulators;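 active means every replicate shows inhibition above about 80%, whatever the replicate mean, limit read from the data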
Rtt109 HAT inh – blocks Candida albicans Rtt109/Vps75 acetyltransferase activity. AID 540336. Q5AAJ8. purified Rtt109/Vps75, ThioGlo CoA-SH fluorescence, 4 h. 330,000 compounds, 0.16% hits. inhibition, % at 34.9 µM;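 active means inhibition of at least 50% in every replicate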
Target sequence (Q5AAJ8 whole entry, looked up): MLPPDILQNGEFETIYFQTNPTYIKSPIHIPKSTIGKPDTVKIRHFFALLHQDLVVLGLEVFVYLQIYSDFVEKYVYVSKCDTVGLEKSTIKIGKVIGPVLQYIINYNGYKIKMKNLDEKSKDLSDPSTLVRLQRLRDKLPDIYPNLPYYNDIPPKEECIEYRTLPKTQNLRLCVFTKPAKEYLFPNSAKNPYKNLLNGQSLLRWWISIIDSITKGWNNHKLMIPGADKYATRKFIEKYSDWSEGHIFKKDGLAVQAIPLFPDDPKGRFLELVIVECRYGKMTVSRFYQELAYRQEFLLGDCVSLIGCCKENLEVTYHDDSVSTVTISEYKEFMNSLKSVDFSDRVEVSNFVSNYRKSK
Each line names hits and unclear results; the compound was inactive in the other large screens. This is a sample that favours compounds with a hit; in the whole collection about 2.3% have one here.

COc1cccc(NC(=O)CN(C)C(=O)c2cc(-c3ccc(C)o3)nc3ccccc23)c1	none
CC(C)OP(=O)(c1ccc(N(C)C)cc1)C(Nc1ccccc1)c1ccccc1 (centres undefined)	HIV Env fusion 85
COC(=O)CSc1nnc(COc2cccc3ccccc23)o1	none
CN(C)C(=O)[C@H]1[C@H](CO)[C@H]2Cn3c(cccc3=O)[C@@H]1N2CC1CCCCC1	none (no result: Glyco luc inh, Arr AP2 block, HIV Env fusion, PfHsp90 set2, Rtt109 HAT inh)
CCOC(=O)C1=CN(Cc2cccc(-c3cccnc3)c2)S(=O)(=O)N(CC)C1C (centres undefined)	none
C[C@@H]1CN([C@H](C)CO)C(=O)c2cccc(N(C)C)c2O[C@H]1CN(C)Cc1ccc(Oc2ccccc2)cc1	none (no result: Glyco luc inh, Arr AP2 block, PfHsp90 set2, Rtt109 HAT inh)
O=c1c2ccccc2sn1-c1cc(S(=O)(=O)N2CCOCC2)ccc1N1CCCC1	none (no result: PAX8 inh HTS)
Nc1ccc(-c2nc3ccc(N)cc3[nH]2)cc1	none
CCCCCCCOC(=O)C[N+](C)(C)CCOC1CC2CCC1(C)C2(C)C (centres undefined)	HIV Env fusion 75, Rtt109 HAT inh inconclusive
O=C(NC1C=CS(=O)(=O)C1)c1sc2ccccc2c1Cl (centres undefined)	Glyco luc inh 32 (no result: PAX8 inh HTS, HIV Env fusion)
Cc1cc(C)c2c(c1)/C(=N/NC(=O)c1cc(C)oc1C)CCC2	PAX8 inh HTS 98.9 (no result: HIV Env fusion)
CCn1c(Sc2ccc([N+](=O)[O-])cn2)nnc1-c1ccco1	PAX8 inh HTS 71.3
COc1ccc(/C=C2\SC(=O)N(CCCC(=O)Nc3cc(Cl)ccc3C(=O)O)C2=O)cc1	HIV Env fusion 61
Cc1ccc(NC(=O)Cc2cc(C(=O)O)c3ccccc3n2)c(C)c1	PAX8 inh HTS 69.5
CCOC(=O)c1cnc2ccc(C(=O)OC)cc2c1Nc1ccc(C(=O)O)cc1	PAX8 inh HTS 104 (no result: Rtt109 HAT inh)
COc1cccc(CN2C[C@@H]3N[C@H](C2)C3c2ccc(-c3ccccc3C)cc2)c1 (some centres undefined)	none (no result: Glyco luc inh, Arr AP2 block, HIV Env fusion, PfHsp90 set2, Rtt109 HAT inh)
O=S(=O)(Nc1ccc(-c2csc(-c3ccccc3)n2)cc1)c1ccc(F)cc1	none (no result: PAX8 inh HTS, HIV Env fusion, PfHsp90 set2)
CCN(C(=O)COC(=O)/C=C/c1nc2ccccc2s1)c1c(N)n(Cc2ccccc2)c(=O)[nH]c1=O	none (no result: HIV Env fusion)
C[C@@H]1CN([C@H](C)CO)S(=O)(=O)c2ccc(-c3cccnc3)cc2O[C@H]1CN(C)CC1CC1	none (no result: Glyco luc inh, PAX8 inh HTS, Arr AP2 block, PfHsp90 set2, Rtt109 HAT inh)
Cc1cc(C)c2c(=O)n(CC(=O)Nc3cccc(Cl)c3C)sc2n1	Rtt109 HAT inh 150
CCC(C)C(=O)Nc1ccc(S(=O)(=O)N2CCCC2)cc1 (centres undefined)	none
CCCNC(=O)N(C)C[C@@H]1Oc2ncc(Br)cc2C(=O)N([C@@H](C)CO)C[C@@H]1C	none (no result: Glyco luc inh, Arr AP2 block, HIV Env fusion, PfHsp90 set2, Rtt109 HAT inh)
O=C(c1ccc2c(c1)OCO2)N1CCN(c2ccc(C(F)(F)F)cn2)CC1	PAX8 inh HTS 132 (no result: HIV Env fusion)
C[C@@H]1CCCCO[C@@H](CN(C)Cc2ccc(C(F)(F)F)cc2)[C@@H](C)CN([C@@H](C)CO)C(=O)c2cc(NS(=O)(=O)c3ccc(F)cc3)ccc2O1	PAX8 inh HTS 86 (no result: Glyco luc inh, Arr AP2 block, PfHsp90 set2, Rtt109 HAT inh)
C[C@@H]1CN([C@H](C)CO)C(=O)c2cc(NC(=O)Nc3ccc(F)cc3)ccc2O[C@@H](C)CCCCO[C@H]1CN(C)C(=O)NC1CCCCC1	PAX8 inh HTS 84.0 (no result: Glyco luc inh, Arr AP2 block, PfHsp90 set2, Rtt109 HAT inh)
CCc1ccc(NC(=O)c2cnn3ccccc23)cc1	PAX8 inh HTS 82
C[C@H](CO)N1C[C@H](C)[C@H](CN(C)C(=O)Nc2ccc(F)cc2)OCCCC[C@H](C)Oc2ccc(NS(=O)(=O)c3ccc(Cl)cc3)cc2C1=O	PAX8 inh HTS 61 (no result: Glyco luc inh, Arr AP2 block, PfHsp90 set2, Rtt109 HAT inh)
CCC/C=C/c1ccc(CN2C(CC(C)C)C(=O)N(Cc3cn(CC4CCCCC4)nn3)CCS2(=O)=O)cc1 (centres undefined)	HIV Env fusion 89.3 (no result: Arr AP2 block, PfHsp90 set2, Rtt109 HAT inh)
C[C@@H]1CN([C@H](C)CO)C(=O)c2cc(C#CC3(O)CCCC3)cnc2O[C@@H]1CN(C)C(=O)Nc1ccc2c(c1)OCO2	none (no result: Glyco luc inh, PAX8 inh HTS, Arr AP2 block, PfHsp90 set2, Rtt109 HAT inh)
C[C@H](CO)N1C[C@H](C)[C@@H](CN(C)Cc2ccc(Cl)c(Cl)c2)Oc2ccc(NC(=O)Nc3ccccc3)cc2CC1=O	none (no result: Glyco luc inh, Arr AP2 block, PfHsp90 set2, Rtt109 HAT inh)
C[C@@H]1CCCCO[C@H](CN(C)C(=O)NC2CCCCC2)[C@@H](C)CN([C@@H](C)CO)C(=O)c2cc(NC(=O)NC3CCCCC3)ccc2O1	none (no result: Glyco luc inh, Arr AP2 block, PfHsp90 set2, Rtt109 HAT inh)
COc1ccc(N2CCN(C(=O)C3CCN(S(=O)(=O)c4ccccc4)CC3)CC2)cc1	none
C[C@@H]1CCCCO[C@@H](CN(C)C(=O)NC2CCCCC2)[C@@H](C)CN([C@@H](C)CO)C(=O)c2cc(NC(=O)Nc3ccc(F)cc3)ccc2O1	none (no result: Glyco luc inh, Arr AP2 block, PfHsp90 set2, Rtt109 HAT inh)
